From PMC5554913 (ACS Medicinal Chemistry Letters, 2017)

Columns and labels:
[1] = tested on: Hep G2 cell line; assay: Cytotoxicity on Hep G2 cell line; assay type: cell-based
[2] = tested on: human lymphoblasts (CRL-8155); assay: Mammalian cell growth inhibition; assay type: cell-based; conditions: CRL-8155 cell line
[3] = tested on: T. brucei brucei strain BF427; assay: T. brucei growth inhibition; assay type: cell-based; conditions: for improvement in potency compared to compound 1: T. brucei EC50 vs compound 1
[4] = tested on: T. brucei rhodesiense STIB900; assay: Mouse efficacy model of acute T. brucei infection; assay type: in vivo; conditions: five mice, T. brucei rhodesiense STIB900, 50 mg/kg oral gavage b.i.d. days 2-5
Summary of the method: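 Mice were infected with T. brucei rhodesiense STIB900 on day 0 and placed in groups of five. Test compound was given at 50 mg/kg by oral gavage twice daily on days 2–5, with a vehicle-treated group. Cure meant no detectable parasitemia […] through 60 days postinfection.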

[5] = molecular target: CYP3A4 (Homo sapiens, UniProt P08684); assay: CYP3A4 inhibition; assay type: in vitro ADME
CYP3A4, sequence (P08684 whole entry, species assumed): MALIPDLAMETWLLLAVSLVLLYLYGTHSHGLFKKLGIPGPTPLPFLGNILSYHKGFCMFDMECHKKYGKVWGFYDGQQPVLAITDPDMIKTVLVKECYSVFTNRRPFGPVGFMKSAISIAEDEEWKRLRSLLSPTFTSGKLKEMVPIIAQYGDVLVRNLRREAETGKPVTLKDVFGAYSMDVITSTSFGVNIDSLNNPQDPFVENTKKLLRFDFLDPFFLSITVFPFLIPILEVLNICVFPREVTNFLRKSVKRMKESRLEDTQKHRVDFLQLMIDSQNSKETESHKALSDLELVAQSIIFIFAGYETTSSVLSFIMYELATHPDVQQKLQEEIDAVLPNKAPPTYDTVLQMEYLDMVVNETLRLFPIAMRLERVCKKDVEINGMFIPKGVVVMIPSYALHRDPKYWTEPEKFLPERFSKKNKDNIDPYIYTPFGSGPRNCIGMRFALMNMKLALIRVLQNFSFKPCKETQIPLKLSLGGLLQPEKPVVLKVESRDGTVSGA

[6] = Metabolic stability in pooled mouse liver microsomes; assay type: in vitro ADME; conditions: microsome T1/2, mouse microsomes
Summary of the method: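 Half-life of test compound measured in mouse liver microsomes. Testosterone and dextromethorphan HBr were run alongside as controls and had to fall within acceptable ranges.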

Structure (SMILES): COc1ccc(N2C(=O)CN(Cc3ccccc3)C2=S)cc1Cl [Compound 1]
- cytotoxicity on Hep G2 [1]: no detected cytotoxicity
- cytotoxicity on CRL-8155 [2]: no detected cytotoxicity

Structure (SMILES): COc1ccc(N2C(=O)CN(Cc3ccccc3)C2=S)cc1N(C)C [Compound 37]
- drop in activity compared to 36 ([3]; T. brucei EC50 vs compound 36): 30 fold

Structure (SMILES): COc1ccc(N2C(=O)CN(Cc3cccc(F)c3)C2=S)cc1Cl [Compound 40]
- decrease in potency compared to 39 ([3]; T. brucei EC50 vs compound 39): 18 fold

Structure (SMILES): CN(C)c1ccc(N2C(=O)CN(Cc3ccc(F)cc3)C2=S)cc1Cl [Compound 68, 1-(4-fluorobenzyl)-3-(4-dimethylamino-3-chlorophenyl)-2-thiohydantoin]
- cures (absence of detectable parasitemia for 60 days postinfection) [4]: 5/5
- improvement in potency compared to compound 1 [3]: > 100 fold
- IC50 [5]: 12.8 µM

Structure (SMILES): COc1cc(N2C(=O)CN(Cc3ccc(F)cc3Cl)C2=S)ccc1N(C)C [Compound 76, 1-(2-chloro-4-fluorobenzyl)-3-(4-dimethylamino-3-methoxyphenyl)-2-thiohydantoin]
- cures (absence of detectable parasitemia for 60 days postinfection) [4]: 5/5
- improvement in potency compared to compound 1 [3]: > 100 fold

Structure (SMILES): C[C@]12CC[C@H]3[C@@H](CCC4=CC(=O)CC[C@@]43C)[C@@H]1CC[C@@H]2O [Testosterone]
- half-life at 1.5 µM [6]: 3.97 min

Structure (SMILES): COc1ccc2c(c1)[C@]13CCCC[C@@H]1[C@H](C2)N(C)CC3 [dextromethorphan HBr]
- half-life at 1.5 µM [6]: 9.51 min
